Experimental data published in ChEMBL document CHEMBL1152599, “Synthesis and in vitro activities of new anticancer duplex drugs linking 2'-deoxy-5-fluorouridine (5-FdU) with 3'-C-ethynylcytidine (ECyd) via a phosphodiester bonding” (2009).

Columns and labels:
Type in all cases: functional
CCRF-CEM = experiment: Anticancer activity against human CCRF-CEM cells after 48 hrs by sulforhodamine B assay
Outline: (§1)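 NCI 60-cell-line anticancer screen. Each compound is tested at a minimum of five concentrations in 10-fold dilutions with 48 h drug exposure. Cell viability/growth is estimated by sulforhodamine B protein staining. GI50 is the log10 molar concentration giving 50% growth inhibition, read from the dose-response curves and mean graphs of the NCI data screening report. TGI was taken from double screens.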

HL-60 = experiment: Anticancer activity against human HL-60(TB) cells after 48 hrs by sulforhodamine B assay; settings: HL-60, 48 h
Outline: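 NCI 60-cell-line anticancer screen. Drugs tested at a minimum of five concentrations at 10-fold dilutions with 48 h exposure. Cell growth estimated by sulforhodamine B protein assay. GI50 is log10 of the molar concentration giving 50% growth inhibition, read from the screening data sheet, dose-response curves and mean graphs.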

K562 = experiment: Anticancer activity against human K562 cells after 48 hrs by sulforhodamine B assay; settings: K562, 48 h; outline: as §1
MOLT-4 = experiment: Anticancer activity against human MOLT4 cells after 48 hrs by sulforhodamine B assay; settings: MOLT-4, 48 h; outline: as §1
[1] = Anticancer activity against human […] cells after 48 hrs by sulforhodamine B assay; outline: as §1
SR = experiment: Anticancer activity against human SR cells after 48 hrs by sulforhodamine B assay
Outline: (§2)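 Tested in the NCI 60-human-tumour-cell-line screen. Compounds were applied at a minimum of five concentrations in 10-fold dilutions with 48 h exposure. Cell growth was estimated by sulforhodamine B protein staining. GI50 (log10 of molar concentration giving 50% growth inhibition) and TGI were read from the data sheets, dose-response curves and mean graphs. Some cell lines were screened twice.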

A549 = experiment: Anticancer activity against human A549 cells after 48 hrs by sulforhodamine B assay; settings: A549, 48 h; outline: as §1
EKVX = experiment: Anticancer activity against human EKVX cells after 48 hrs by sulforhodamine B assay; outline: as §1
HOP-62 = experiment: Anticancer activity against human HOP62 cells after 48 hrs by sulforhodamine B assay; settings: HOP-62, 48 h; outline: as §1
LOX IMVI = experiment: Anticancer activity against human LOXIMVI cells after 48 hrs by sulforhodamine B assay; outline: as §1
Malme-3M = experiment: Anticancer activity against human MALME-3M cells after 48 hrs by sulforhodamine B assay; outline: as §1
M14 = experiment: Anticancer activity against human M14 cells after 48 hrs by sulforhodamine B assay; settings: M14, 48 h; outline: as §1
SK-MEL-2 = experiment: Anticancer activity against human SK-MEL-2 cells after 48 hrs by sulforhodamine B assay; settings: SK-MEL-2, 48 h; outline: as §1
SK-MEL-28 = experiment: Anticancer activity against human SK-MEL-28 cells after 48 hrs by sulforhodamine B assay; settings: SK-MEL-28, 48 h; outline: as §1
SK-MEL-5 = experiment: Anticancer activity against human SK-MEL-5 cells after 48 hrs by sulforhodamine B assay; settings: SK-MEL-5, 48 h; outline: as §1
UACC-257 = experiment: Anticancer activity against human UACC257 cells after 48 hrs by sulforhodamine B assay; settings: UACC-257, 48 h; outline: as §2
UACC-62 = experiment: Anticancer activity against human UACC62 cells after 48 hrs by sulforhodamine B assay; settings: UACC-62, 48 h; outline: as §2
IGROV-1 = experiment: Anticancer activity against human IGROV1 cells after 48 hrs by sulforhodamine B assay; settings: IGROV-1, 48 h; outline: as §1
OVCAR-3 = experiment: Anticancer activity against human OVCAR-3 cells after 48 hrs by sulforhodamine B assay; settings: OVCAR-3, 48 h; outline: as §1
OVCAR-4 = experiment: Anticancer activity against human OVCAR4 cells after 48 hrs by sulforhodamine B assay; settings: OVCAR-4, 48 h; outline: as §1
OVCAR-5 = experiment: Anticancer activity against human OVCAR5 cells after 48 hrs by sulforhodamine B assay; settings: OVCAR-5, 48 h; outline: as §1
OVCAR-8 = experiment: Anticancer activity against human OVCAR8 cells after 48 hrs by sulforhodamine B assay; settings: OVCAR-8, 48 h; outline: as §1
SK-OV-3 = experiment: Anticancer activity against human SKOV3 cells after 48 hrs by sulforhodamine B assay; settings: SK-OV-3, 48 h; outline: as §1
786-0 = experiment: Anticancer activity against human 786-0 cells after 48 hrs by sulforhodamine B assay; settings: 786-0, 48 h; outline: as §1
A498 = experiment: Anticancer activity against human A498 cells after 48 hrs by sulforhodamine B assay; settings: A498, 48 h; outline: as §1
ACHN = experiment: Anticancer activity against human ACHN cells after 48 hrs by sulforhodamine B assay; outline: as §1
CAKI-1 = experiment: Anticancer activity against human Caki1 cells after 48 hrs by sulforhodamine B assay; settings: CAKI-1, 48 h; outline: as §1
RXF 393 = experiment: Anticancer activity against human RXF393 cells after 48 hrs by sulforhodamine B assay; settings: RXF 393, 48 h; outline: as §1
SN12C = experiment: Anticancer activity against human SN12C cells after 48 hrs by sulforhodamine B assay; outline: as §1
TK-10 = experiment: Anticancer activity against human TK10 cells after 48 hrs by sulforhodamine B assay; settings: TK-10, 48 h; outline: as §2
UO-31 = experiment: Anticancer activity against human UO31 cells after 48 hrs by sulforhodamine B assay; settings: UO-31, 48 h; outline: as §2
PC-3 = experiment: Anticancer activity against human PC3 cells after 48 hrs by sulforhodamine B assay; settings: PC-3, 48 h; outline: as §1
DU-145 = experiment: Anticancer activity against human DU145 cells after 48 hrs by sulforhodamine B assay; settings: DU-145, 48 h; outline: as §1
MCF7 = experiment: Anticancer activity against human MCF7 cells after 48 hrs by sulforhodamine B assay; settings: MCF7, 48 h; outline: as §1
NCI/ADR-RES = experiment: Anticancer activity against human NCI/ADR-RES cells after 48 hrs by sulforhodamine B assay; outline: as §1
MDA-MB-231 = experiment: Anticancer activity against human MDA-MB-231 cells after 48 hrs by sulforhodamine B assay; settings: MDA-MB-231, 48 h; outline: as §1
[2] = Anticancer activity against human Hs 578T cells after 48 hrs by sulforhodamine B assay; outline: as §1
MDA-MB-435 = experiment: Anticancer activity against human MDA-MB-435 cells after 48 hrs by sulforhodamine B assay; settings: MDA-MB-435, 48 h; outline: as §1
MDA-N = experiment: Anticancer activity against human MDA-N cells after 48 hrs by sulforhodamine B assay; outline: as §1
BT-549 = experiment: Anticancer activity against human BT549 cells after 48 hrs by sulforhodamine B assay; settings: BT-549, 48 h; outline: as §1
T47D = experiment: Anticancer activity against human T47D cells after 48 hrs by sulforhodamine B assay; outline: as §2
HOP-92 = experiment: Anticancer activity against human HOP92 cells after 48 hrs by sulforhodamine B assay; settings: HOP-92, 48 h; outline: as §1
NCI-H226 = experiment: Anticancer activity against human NCI-H226 cells after 48 hrs by sulforhodamine B assay; settings: NCI-H226, 48 h; outline: as §1
NCI-H23 = experiment: Anticancer activity against human NCI-H23 cells after 48 hrs by sulforhodamine B assay; settings: NCI-H23, 48 h; outline: as §1
NCI-H322M = experiment: Anticancer activity against human NCI-H322M cells after 48 hrs by sulforhodamine B assay; outline: as §1
NCI-H460 = experiment: Anticancer activity against human NCI-H460 cells after 48 hrs by sulforhodamine B assay; settings: NCI-H460, 48 h; outline: as §1
NCI-H522 = experiment: Anticancer activity against human NCI-H522 cells after 48 hrs by sulforhodamine B assay; settings: NCI-H522, 48 h; outline: as §1
COLO 205 = experiment: Anticancer activity against human COLO205 cells after 48 hrs by sulforhodamine B assay; settings: COLO 205, 48 h; outline: as §1
HCC 2998 = experiment: Anticancer activity against human HCC2998 cells after 48 hrs by sulforhodamine B assay; settings: HCC 2998, 48 h; outline: as §1
HCT-116 = experiment: Anticancer activity against human HCT116 cells after 48 hrs by sulforhodamine B assay; settings: HCT-116, 48 h; outline: as §1
HCT-15 = experiment: Anticancer activity against human HCT15 cells after 48 hrs by sulforhodamine B assay; settings: HCT-15, 48 h; outline: as §1
HT-29 = experiment: Anticancer activity against human HT-29 cells after 48 hrs by sulforhodamine B assay; settings: HT-29, 48 h; outline: as §1
KM12 = experiment: Anticancer activity against human KM12 cells after 48 hrs by sulforhodamine B assay; settings: KM12, 48 h; outline: as §1
SW-620 = experiment: Anticancer activity against human SW620 cells after 48 hrs by sulforhodamine B assay; settings: SW-620, 48 h; outline: as §2
SF-268 = experiment: Anticancer activity against human SF268 cells after 48 hrs by sulforhodamine B assay; settings: SF-268, 48 h; outline: as §1
SF-295 = experiment: Anticancer activity against human SF295 cells after 48 hrs by sulforhodamine B assay; settings: SF-295, 48 h; outline: as §1
SF-539 = experiment: Anticancer activity against human SF539 cells after 48 hrs by sulforhodamine B assay; settings: SF-539, 48 h; outline: as §1
SNB-19 = experiment: Anticancer activity against human SNB19 cells after 48 hrs by sulforhodamine B assay; settings: SNB-19, 48 h; outline: as §1
SNB-75 = experiment: Anticancer activity against human SNB75 cells after 48 hrs by sulforhodamine B assay; settings: SNB-75, 48 h; outline: as §2
U-251 = experiment: Anticancer activity against human U251 cells after 48 hrs by sulforhodamine B assay; settings: U-251, 48 h; outline: as §2

Measured: GI50

O=c1[nH]c(=O)n([C@H]2C[C@H](O)[C@@H](CO)O2)cc1F [FLOXURIDINE]
0.0316 µM: ACHN | CAKI-1
0.0251 µM: HOP-62 | LOX IMVI
0.0126 µM: SR | A549 | SF-268
0.316 µM: PC-3
0.251 µM: DU-145
0.126 µM: OVCAR-8 | UO-31 | HCT-116 | U-251
0.0398 µM: MOLT-4 | UACC-62 | SF-295
3.98 µM: RXF 393 | MDA-MB-231 | [2]
0.001 µM: HCC 2998
0.794 µM: K562 | [1] | HOP-92
0.00631 µM: CCRF-CEM | MCF7
6.31 µM: OVCAR-5 | KM12
7.94 µM: Malme-3M
1.26 µM: A498 | NCI/ADR-RES | MDA-N | T47D
0.501 µM: NCI-H23 | NCI-H322M
2.51 µM: IGROV-1 | OVCAR-3 | NCI-H522 | HT-29
3.16 µM: UACC-257 | MDA-MB-435
0.1 µM: 786-0
1 µM: BT-549
0.002 µM: NCI-H460
0.2 µM: HL-60 | SK-MEL-5 | SN12C | SNB-75
2 µM: SK-MEL-28 | SK-OV-3 | HCT-15 | SNB-19
0.158 µM: M14
0.00398 µM: SF-539
5.01 µM: TK-10
1.58 µM: COLO 205
10 µM: all other assays above

C#C[C@@]1(O)[C@@H](CO)O[C@@H](n2ccc(N)nc2=O)[C@@H]1O [TAS-106]
0.0199 µM: NCI-H322M | U-251
0.0158 µM: Malme-3M | TK-10 | NCI-H226 | SF-268 | SNB-75
0.01 µM: SK-MEL-5
0.0794 µM: UACC-257 | OVCAR-3 | SK-OV-3
0.0398 µM: M14 | MDA-MB-231 | BT-549 | SF-539
0.0126 µM: SK-MEL-2 | IGROV-1 | [2] | MDA-N
0.0316 µM: UACC-62 | PC-3 | NCI-H23
0.0251 µM: RXF 393
0.0631 µM: EKVX | HOP-92 | SNB-19
0.0501 µM: SK-MEL-28 | OVCAR-5
0.158 µM: OVCAR-4
< 0.01 µM: all other assays above
